Bioassay records as filed in PubChem.
Many of the other results were omitted from the sample, so hits are more common in it than they were.
G6PDH counter: L. mesenteroides G6PDH inhibition counter-screen. Purified L. mesenteroides G6PDH, diaphorase/resazurin coupled fluorescence, 45 min. inhibition, % at 5 µM. 0.12% of 200,000 active
Redox H2O2 prof: compounds producing H2O2 with reducing agent – biochemical, NIH compound library profiling, artefact control for MLSCN library redox annotation, primary screen; DTT-dependent redox cycling H2O2, phenol red/HRP absorbance; 100% = 100 µM peroxide control, 0% = buffer; activation, % at 10 µM; 0.03% of 200,000 active; AID 878;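 active means activation of at least 50% relative to the plate's high and low controls in the primary single-dose screen; inactive means activation below 50%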;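 further: compound incubated with DTT at 0.8 mM final as the reducing agent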
L major viab: reduces viability of Leishmania major promastigotes; 9% of 200,000 active; resazurin fluorescence viability; inhibition, % at 10 µM; AID 1063;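 further: promastigotes grown with compound for 44 hours at 28 °C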
Diaph act CS: diaphorase activation or chemical reduction counter-screen; Diaphorase/resazurin coupled assay, resorufin fluorescence, 16 min; hits give high values; 1 = vehicle wells, 0 = NADH-free wells; activation factor at 20 µM; 0.005% of 190,000 active;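 active means diaphorase activity raised at least twofold by the compound at 20 µM; inactive means activation factor below 2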
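Material: Clostridium kluyveri diaphorase, purified enzyme; Quantity: enzyme 0.07 U/mL final; Medium: HEPES pH 7.4 buffer with MgCl2 and Tween 20; Dosing: single compound dose of 20 µM, 1% DMSO final; Schedule: 16 min reaction at room temperature; Measured by: red resorufin fluorescence at 544/590 nm excitation/emission.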
PfGluPho inh: PfG6PD (Plasmodium falciparum) enzyme inhibition; PfGluPho enzyme, NADPH resazurin-diaphorase fluorescence; inhibition, % at 20 µM; 0.78% of 350,000 active; AID 504690;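 active means inhibition reaching at least a set limit at 20 µM in the primary screen, cut at about 59% in these data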
Diaphorase inh: diaphorase inhibition or chemical oxidation counter-screen; diaphorase resazurin-to-resorufin fluorescence, NADH, 16 min; bacterial (C. kluyveri) enzyme, not human; inhibition, % at 20 µM; 0.69% of 190,000 active;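 active means primary screen inhibition at 20 µM above a set limit, cut at about 50% in these data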
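Test system: bacterial diaphorase enzyme (C. kluyveri); Quantity: 0.14 U/mL diaphorase, enzyme working solution; Times: reaction incubation of 16 min at room temperature; Measured by: fluorescence of resorufin formed from resazurin, Ex 544/Em 590 nm; Benchmarks: positive control minus NADH, DMSO neutral control.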
L major 1uM: L. major promastigote growth inhibition, 1 uM repeat | shares compounds with L major viab | resazurin fluorescence, 48 h | inhibition, % at 1 µM | 13% of 1,100 active;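 active means inhibition above about 50% in both repeat tests, limit read from the data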
Of the large screens only hits and unclear results are named; the others gave an inactive call (follow-up assays come after a bar, where shown). Unless noted, no stated cut-off is given here; in the data, active means inhibition above about 50%; inactive means the rest.

Cc1ccc(-n2c(C)cc(C(=O)NS(=O)(=O)c3ccc(C)cc3)c2C)cc1	none
Cc1cccc(C)c1Nc1nnc(SC(C)C(=O)Nc2c(C)n(C)n(-c3ccccc3)c2=O)s1 (stereo not given)	none
O=C(CCl)Nc1cccc(-c2cnc3ccccc3n2)c1	L major viab 100.0 | L major 1uM 77.3
CCN(CC)CCOC(c1ccccc1)c1ccc(C)cc1 (stereo not given)	L major viab 96 | L major 1uM 74
Cc1onc(-c2c(Cl)cccc2Cl)c1C(=O)N1CCCc2ccccc21	L major viab 92.2 | L major 1uM inactive
CC(C)[C@@H]1CC[C@@H](C)C[C@H]1OC(=O)C[n+]1cc(-c2ccc(Cl)cc2)n2c1CCCCC2	none (no result: G6PDH counter, Redox H2O2 prof, L major viab, Diaph act CS, Diaphorase inh)
CC(C)(C)c1nn(-c2ccccc2)c2nc(Cl)c(C=O)cc12	L major viab 96.3 | L major 1uM inactive
CN(c1ccccc1)S(=O)(=O)c1cccc(NC(=O)CSc2nccc(=O)[nH]2)c1	none (no result: G6PDH counter, Redox H2O2 prof, L major viab, Diaph act CS, Diaphorase inh)
COc1cc(/C=C/c2ccc3cccc([N+](=O)[O-])c3n2)ccc1OCC#N	none
COc1cc([N+](=O)[O-])cc(/C=N/NC(=O)c2cccnc2)c1O	none (no result: G6PDH counter, Redox H2O2 prof, L major viab, Diaph act CS, Diaphorase inh)
COCCNC(=S)NC12CC3CC(CC(C3)C1)C2	L major viab 53 | L major 1uM inactive
COc1ccccc1CNc1ncc(-c2ccccc2)n1C	none (no result: G6PDH counter, Redox H2O2 prof, L major viab, Diaph act CS, Diaphorase inh)
CC(C)c1ccc(S(=O)(=O)c2ccc(NN)cc2)cc1	L major viab 97.0 | L major 1uM inactive
CCCN(CCC)C(=O)c1cc([N+](=O)[O-])cc2c1-c1ccc([N+](=O)[O-])cc1C2=C(C#N)C#N	none (no result: G6PDH counter, Redox H2O2 prof, L major viab, Diaph act CS, Diaphorase inh)
COc1ccc2nc(-c3ccccc3)[nH]c2c1	L major viab 68.8 | L major 1uM inactive
COC(=O)C1=C(N)N(c2ccc(F)cc2)C2=C(C(=O)CCC2)C1c1ccc2c(c1)OCO2 (stereo not given)	L major viab 72 | L major 1uM inactive
O=C(C[n+]1ccccc1)c1ccc(-c2ccccc2)cc1	L major viab 95.6 | L major 1uM inactive
CC(=O)Nc1ccc(S(=O)(=O)Oc2ccc3c(c2)C(C)=CC(C)(C)N3)cc1	none (no result: PfGluPho inh)
O=C(c1ccc(F)cc1)N1CCN(c2cc(N3CCCCC3)c(F)cc2[N+](=O)[O-])CC1	none
Cc1ccc(CN2CC(C(=O)Nc3ccc(F)c([N+](=O)[O-])c3)CC2=O)cc1 (stereo not given)	none
COc1ccc(-n2cc(-c3ccc(OC(F)F)cc3)[n+]3c2CCCCC3)cc1	L major viab 99.0 | L major 1uM inactive
OC(COCC1COc2ccccc2O1)CN1CCc2ccccc2C1 (stereo not given)	L major viab 98.9 | L major 1uM inactive
O=[N+]([O-])C1C(c2ccccc2)C12c1ccccc1-c1ccccc12 (stereo not given)	none (no result: G6PDH counter, Redox H2O2 prof, L major viab, Diaph act CS, Diaphorase inh)
CCCCN(CC)C(=O)Cn1c(=O)sc2ccccc21	none
C1=C(CCNCC2CCCCC2)CCCC1	L major viab 92.4 | L major 1uM inactive
O=C(Oc1ccc(Cl)c2cccnc12)c1cccc([N+](=O)[O-])c1	L major viab 99 | L major 1uM inactive
CCOc1ccccc1NC(=O)CN(c1ccc(OC)cc1OC)S(=O)(=O)c1ccccc1[N+](=O)[O-]	none
CCOC(=O)C1(CCOc2ccccc2)CCN(Cc2cccc(F)c2)CC1	none (no result: G6PDH counter, Redox H2O2 prof, L major viab, Diaph act CS, Diaphorase inh)
O=C1OC(Nc2ccc3c(c2)OCO3)c2ccccc21 (stereo not given)	L major viab 59.7 | L major 1uM inactive
CCN(CC)C(=O)c1ccccc1NC(=O)c1cccc(S(=O)(=O)N(CC)CC)c1	none
COc1ccc(CNCCC(c2ccc(OC(C)C)cc2)C(C)C)cc1OC (stereo not given)	L major viab 98 | L major 1uM inactive
O=C(O)C(Cc1c[nH]c2ccccc12)N1C(=O)C2C3c4ccccc4C(c4ccccc43)C2C1=O (stereo not given)	none
COC(=O)c1nn(-c2ccc(OC)cc2)c(=O)cc1O	none
Cc1ccc(NC(=O)c2cnn(-c3ccccc3)c2C)cc1	none (no result: G6PDH counter, Redox H2O2 prof, L major viab, Diaph act CS, Diaphorase inh)
Cn1cnc([N+](=O)[O-])c1S(=O)(=O)Oc1ccc(Cl)cc1	none (no result: G6PDH counter, Redox H2O2 prof, L major viab, Diaph act CS, Diaphorase inh)
Clc1ccc(-c2noc(CSc3nnc(Cc4cccs4)n3-c3ccccc3)n2)cc1	none
Clc1ccc2[nH]c3c(c2c1)CCc1cn[nH]c1-3	L major viab 54.4 | L major 1uM inactive
CC(=O)NCCNc1ccc([N+](=O)[O-])cn1	L major viab 62.0 (no result: Redox H2O2 prof) | L major 1uM inactive
O=C(Cn1c(=O)n2ncnc2c2c3c(sc21)CCCC3)c1ccccc1	L major viab 74.4 | L major 1uM inactive
CC(C)(C)c1ccc(-c2ncccc2O)cc1	L major viab 100 | L major 1uM 83
O=[N+]([O-])CC(c1ccc(F)cc1)c1c[nH]c2ccccc12 (stereo not given)	none (no result: G6PDH counter, Redox H2O2 prof, L major viab, Diaph act CS, Diaphorase inh)
O=C(/C=C/c1cccc([N+](=O)[O-])c1)NCCN1C(=O)S/C(=C\c2cccnc2)C1=O	L major viab 60.3 | L major 1uM inactive
CCC(C)NCCOc1ccc(Br)cc1 (stereo not given)	L major viab 82 | L major 1uM inactive
Nc1cccc2nc3ccccc3cc12	L major viab 101 | L major 1uM 79
CC(=O)N1CCN(c2ccc(S(=O)(=O)NCCN(C(C)C)C(C)C)cc2[N+](=O)[O-])CC1	none
CCCCNS(=O)(=O)c1ccc(NC(=O)Cc2ccccc2[N+](=O)[O-])cc1	none
Cc1sc2nc(CN(Cc3cccs3)C(=O)NC3CCCCC3)[nH]c(=O)c2c1C	L major viab 53 | L major 1uM inactive
COC(=O)c1ccccc1NC(=S)NC(NC(=O)COc1ccccc1)C(Cl)(Cl)Cl (stereo not given)	L major viab 99.4 | L major 1uM inactive
CCOC(=O)c1ccc(CNC(=O)C2CCC(=O)N(CCc3ccccc3)C2)o1 (stereo not given)	none (no result: G6PDH counter, Redox H2O2 prof, L major viab, Diaph act CS, Diaphorase inh)
FC(F)(F)c1ccc2c(c1)C1C=CCC1C(c1ccncc1)N2 (stereo not given)	L major viab 88 | L major 1uM inactive
CC(C)(C)C1CCC2(CC1)Nc1cccc3cccc(c13)N2	L major viab 100 | L major 1uM 64
O=C(NC1CCCC1)C(c1ccc(F)cc1)N(Cc1ccc(Cl)cc1)C(=O)CCl (stereo not given)	L major viab 99 | L major 1uM 51
Cn1nc([N+](=O)[O-])nc1Oc1ccccc1N	L major viab 97.5 | L major 1uM inactive
Cc1nn(-c2nc3ccccc3[nH]2)c(N)c1-c1ccc(Cl)cc1	L major viab 65 | L major 1uM 74
O=C1CCC([N+](=O)[O-])C(c2cccc(Br)c2)N1 (stereo not given)	L major viab 54.2 | L major 1uM inactive
CC(C)NC(=O)CN(c1cccc([N+](=O)[O-])c1)S(=O)(=O)c1ccccc1	none
CCOC1(OCC)C(c2ccc(N)cc2)C(C#N)(C#N)C1(OCC)OCC (stereo not given)	L major viab 63 | L major 1uM inactive
C/C(=N\NC(=O)c1ccncc1)C12CC3CC(CC(C3)C1)C2	none
